Test results: ChEMBL document CHEMBL1138388, “Chemically programmed antibodies: endothelin receptor targeting CovX-Bodies” (Bioorg Med Chem Lett, 2007)
Active and inactive are the calls of the source. The rule behind the calls is not given here.

Columns and labels:
[1] = organism: Homo sapiens; test: Selectivity for human ETA receptor over human ETB receptor
[2] = target: T1, Endothelin-1 receptor (Homo sapiens, UniProt P25101); test: Displacement of [125I]ET1 from human ETA receptor expressed in CHO cells; assay type: cell-based
T1 sequence (P25101 whole entry): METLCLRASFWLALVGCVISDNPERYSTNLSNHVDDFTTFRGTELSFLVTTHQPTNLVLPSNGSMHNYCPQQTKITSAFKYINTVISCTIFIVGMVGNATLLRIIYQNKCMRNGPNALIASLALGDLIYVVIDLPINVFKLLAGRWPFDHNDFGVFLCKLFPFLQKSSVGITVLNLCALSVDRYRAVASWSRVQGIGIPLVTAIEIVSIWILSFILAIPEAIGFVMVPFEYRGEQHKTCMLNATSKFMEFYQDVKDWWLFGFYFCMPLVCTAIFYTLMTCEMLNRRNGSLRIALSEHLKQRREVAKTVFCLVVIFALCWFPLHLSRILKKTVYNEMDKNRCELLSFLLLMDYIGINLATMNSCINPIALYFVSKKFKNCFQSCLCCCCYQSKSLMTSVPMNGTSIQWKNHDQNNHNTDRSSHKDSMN
How it was run: (§1)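 Competitive binding against 125I-labeled ET-1 on CHO cells stably expressing human ETA or ETB receptor. Six concentrations, 1 µM to 10 pM, at least three measurements each. IC50 taken from the means.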

[3] = target: T2, Endothelin receptor type B (Homo sapiens, UniProt P24530); test: Displacement of [125I]ET1 from human ETB receptor expressed in CHO cells; assay type: cell-based; how it was run: as §1
T2 sequence (P24530 whole entry): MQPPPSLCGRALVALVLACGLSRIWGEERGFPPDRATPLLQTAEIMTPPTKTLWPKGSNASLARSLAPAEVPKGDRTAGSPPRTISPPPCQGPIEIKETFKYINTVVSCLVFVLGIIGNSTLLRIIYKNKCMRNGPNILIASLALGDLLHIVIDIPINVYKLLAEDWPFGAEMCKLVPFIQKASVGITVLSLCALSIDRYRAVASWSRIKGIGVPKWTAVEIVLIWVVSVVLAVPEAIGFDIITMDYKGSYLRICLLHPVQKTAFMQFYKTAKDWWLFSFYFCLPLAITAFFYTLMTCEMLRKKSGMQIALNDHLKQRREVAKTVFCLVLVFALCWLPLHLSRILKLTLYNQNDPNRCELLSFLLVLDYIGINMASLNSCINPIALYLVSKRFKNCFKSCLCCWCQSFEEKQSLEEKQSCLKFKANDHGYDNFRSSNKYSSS

[4] = tested on: PC-3; test: Inhibition of tumor growth in PC3 cells xenografted mouse at 0.25 mg/kg administered once weekly for 31 days; assay type: functional, organism-based; parameters: dose 0.25 mg/kg; details: Homo sapiens
How it was run: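 PC-3 prostate cancer xenograft. Dosing at 0.25 mg/kg once weekly. Tumor volume tracked to day 31 against vehicle control. Significance by one-way ANOVA with Dunnett's multiple comparison test to vehicle.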

[5] = tested on: PC-3; test: Inhibition of tumor growth in human PC3 cells xenografted mouse at 2 mg/kg after 31 days; assay type: functional; details: PC-3, 744 h
How it was run: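 PC-3 prostate cancer xenograft. Dosing at 2 mg/kg […]. Tumor volume growth inhibition read at day 31 against vehicle control. Significance by one-way ANOVA with Dunnett's test to vehicle.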

SMILES | Ratio IC50 [1] | IC50 [2] [nM] | IC50 [3] [nM] | Activity [4] | inhibition in vivo at 2 mg/kg [5] [%]
CC(=O)CC(=O)CCc1ccc(NC(=O)CCOCCOCCOCCOCCOCCOCCOCCC(=O)N(C)Cc2cc(-c3ncco3)ccc2-c2ccccc2S(=O)(=O)Nc2ccno2)cc1 | 564 | 8 | 4690 | – | –
CC(=O)CC(=O)CCc1ccc(NC(=O)CCOCCOCCOCCOCCOc2ccc(CC(=O)N(C)Cc3cc(-c4ncco4)ccc3-c3ccccc3S(=O)(=O)Nc3ccno3)cc2)cc1 | 420 | 4.6 | 1910 | – | –
CC(=O)CC(=O)CCc1ccc(NC(=O)CCOCCOCCOCCOc2ccc(-c3ccccc3S(=O)(=O)Nc3ccno3)c(CN(C)C(=O)CC(C)(C)C)c2)cc1 | – | 44.9 | > 10000 | – | –

Now from value to molecule, other results behind:

Ratio IC50 [1] | IC50 [2] [nM] | IC50 [3] [nM] | SMILES | Activity [4] | inhibition in vivo at 2 mg/kg [5] [%]
1120 | 1.6 | 1110 | CC(=O)CC(=O)CCc1ccc(NC(=O)CCOCCOCCOCCOCC(=O)N(C)Cc2cc(-c3ncco3)ccc2-c2ccccc2S(=O)(=O)Nc2ccno2)cc1 | inactive | –
8980 | 1 | 6000 | CN(Cc1cc(-c2ncco2)ccc1-c1ccccc1S(=O)(=O)Nc1ccno1)C(=O)CC(C)(C)C | – | 50
564 | 7.7 | 4510 | CC(=O)CC(=O)CCc1ccc(NC(=O)CCOCCOCCOCCOCCOCCOCCOCCOCCOCCOCCOCCNC(=O)CCCC(=O)N(C)Cc2cc(-c3ncco3)ccc2-c2ccccc2S(=O)(=O)Nc2ccno2)cc1 | – | –
228 | 21.6 | 4920 | CC(=O)CC(=O)CCc1ccc(NC(=O)CCOCCOCCOCCOCCOc2ccc(CCC(=O)N(C)Cc3cc(-c4ncco4)ccc3-c3ccccc3S(=O)(=O)Nc3ccno3)cc2)cc1 | – | –
